Compound activity from PubChem.
TRPC4 act: TRPC4 (mouse) channel activation; actives 0.49% (n = 310,000); HEK293 TRPC4beta/mu-opioid, Fluo4 calcium fluorescence; stronger effect = higher value; AID 2237; Q9QUQ5; B-score at 10 µM;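 active = B-score above 5 SD of library B-scores, and initial fluorescence ratio not above library mean plus 5 SD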;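 note: positive B-score marks a calcium rise read as TRPC4 activation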
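Assay system: HEK293 cells stably co-expressing mouse TRPC4beta and mu-opioid receptor / Timing: Fluo4 dye loading 45 min at room temperature, 110 s recording / Signal: Fluo4 calcium-sensitive dye fluorescence, kinetic, 1 Hz baseline / Read-out: integrated baseline-normalised fluorescence ratio, converted to per-well B score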
TRPC4 block: TRPC4 (mouse) channel inhibition | Q9QUQ5 | HEK293 TRPC4beta/mu-opioid, DAMGO-evoked Fluo4 calcium flux; stronger effect = lower value | B-score at 10 µM | actives 0.39% (n = 300,000) | AID 2247;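 active = B-score over 3 SD under the library average, no early fluorescence shift, positive overall ratio signal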
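Assay system – HEK293 line stably carrying TRPC4beta and mu-opioid receptor · Doses – single dose · Detection – Fluo4 calcium-dye fluorescence, kinetic read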
TRPC4 potent: allosterically enhances the mouse TRPC4 cation channel; AID 2227; actives 0.42% (n = 310,000); HEK293 TRPC4beta/mu-opioid, DAMGO EC20, Fluo-4 Ca2+ flux; stronger effect = higher value; B-score at 10 µM;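 active = B-score of calcium response area above 5 SD of library B-scores, with initial fluorescence ratio within 5 SD of library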;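 note: B-score of integrated fluorescence ratio over time as area under calcium response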
TRPC6 activator: activates the mouse TRPC6 cation channel; actives 0.13% (n = 310,000); AID 2550; B-score at 10 µM; Q61143; HEK293-TRPC6 membrane potential dye fluorescence; stronger effect = higher value;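 active = B-score of the integrated fluorescence ratio above library mean plus 3 SD, and starting fluorescence ratio within library mean plus 5 SD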;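 note: higher score means more depolarization so channel activation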
Target sequence (Q61143 whole entry, looked up): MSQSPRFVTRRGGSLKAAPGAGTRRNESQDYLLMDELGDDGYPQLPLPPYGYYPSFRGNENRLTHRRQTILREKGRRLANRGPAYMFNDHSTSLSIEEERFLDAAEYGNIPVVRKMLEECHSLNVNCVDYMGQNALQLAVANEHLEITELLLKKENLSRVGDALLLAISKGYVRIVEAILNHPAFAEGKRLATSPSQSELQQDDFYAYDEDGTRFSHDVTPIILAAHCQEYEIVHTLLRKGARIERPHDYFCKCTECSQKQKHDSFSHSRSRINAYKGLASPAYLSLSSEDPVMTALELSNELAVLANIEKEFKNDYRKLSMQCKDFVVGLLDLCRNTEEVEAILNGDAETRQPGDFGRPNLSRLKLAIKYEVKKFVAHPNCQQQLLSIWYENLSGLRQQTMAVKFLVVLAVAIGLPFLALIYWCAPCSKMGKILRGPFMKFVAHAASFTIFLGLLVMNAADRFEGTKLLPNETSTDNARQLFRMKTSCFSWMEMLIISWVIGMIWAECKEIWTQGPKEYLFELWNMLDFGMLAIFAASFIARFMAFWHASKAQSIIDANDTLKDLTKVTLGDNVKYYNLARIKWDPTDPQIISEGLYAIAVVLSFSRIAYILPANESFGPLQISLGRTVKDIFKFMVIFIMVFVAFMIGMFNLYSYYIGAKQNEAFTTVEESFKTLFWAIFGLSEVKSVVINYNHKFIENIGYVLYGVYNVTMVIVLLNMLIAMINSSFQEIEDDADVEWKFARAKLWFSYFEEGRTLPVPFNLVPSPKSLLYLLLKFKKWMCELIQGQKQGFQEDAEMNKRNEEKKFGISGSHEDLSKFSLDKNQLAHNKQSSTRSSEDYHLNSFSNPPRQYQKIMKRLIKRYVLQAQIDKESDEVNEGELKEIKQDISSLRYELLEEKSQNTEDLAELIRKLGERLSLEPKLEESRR
TRPC6 inhibitor: blocks the mouse TRPC6 cation channel; Q61143; HEK293-TRPC6, membrane potential dye, ACh-evoked depolarization; stronger effect = lower value; B-score at 10 µM; actives 1.1% (n = 310,000);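 active = B-score under library mean minus 3 SD, initial fluorescence not abnormally high, positive integrated signal ratio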;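 note: B-score derived from integrated fluorescence ratio over the kinetic read; more negative B-score means stronger inhibition of depolarization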
An asterisk follows results filed as active; i = inactive; · = no result shown. An excerpt weighted towards active compounds, which were near 2.3% of everything screened.

SMILES	TRPC4 act	TRPC4 block	TRPC4 potent	TRPC6 activator	TRPC6 inhibitor
COc1ccc(S(=O)(=O)Nc2ccccc2C(=O)NCc2cccnc2)cc1	i	i	i	i	i
COc1ccc(CCn2c(=N)c(C(=O)NCC3CCCO3)cc3c(=O)n4ccccc4nc32)cc1OC (configuration not stated)	i	i	i	i	i
CCCCn1nc(NC(=O)CC)c2cc3cc(OC)ccc3nc21	i	i	i	i	i
CC1CCN(c2nc(Cl)nc(Nc3ccc([N+](=O)[O-])cc3)n2)CC1	i	i	47*	i	i
Cc1ccc(Nc2cc(C)nc3ccc(C)cc23)cc1	i	-6*	i	i	i
Clc1ccccc1OCCCn1ccnc1	i	i	i	i	i
Cc1ccccc1OCCCc1c(C)n[nH]c1C	i	·	i	i	i
COc1ccc(C(=O)N/C(=C\c2ccccc2)C(=O)NCc2cccnc2)cc1	i	i	i	i	i
CCC(=O)Nc1c2c(nn1-c1ccc(F)cc1)CS(=O)(=O)C2	i	i	i	i	i
NC(=O)c1sc(=S)n2c1[nH]c(=O)c1sccc12	i	i	10*	i	i
O=C(Cc1c(Sc2ccccc2)c2ccccc2n1Cc1ccccc1)NCCO	i	i	i	i	i
CC1=Nc2ccccc2/C1=C/c1nc(-c2ccc(C)s2)oc1O	i	i	i	i	i
COC(=O)[C@@]12CCCCN1[C@H](c1ccc(-c3ccccc3)cc1)[C@@H]1C(=O)N(C)C(=O)[C@@H]12	i	i	18*	i	i
O=C(COC(=O)C1CC1)Nc1ccc2c(c1)OCO2	i	i	i	i	i
O=C(CC1C(=O)NCCN1Cc1ccccc1C(F)(F)F)NCCN1CCCCC1=O (configuration not stated)	i	i	i	i	i
CC1CCN(CCCCOc2ccc(C(C)(C)C)cc2)CC1	i	i	i	i	i
COc1cc(CN2CCCC(C(=O)c3ccccc3SC)C2)cc(OC)c1 (configuration not stated)	i	-6*	i	i	i
O=C(CN1CC[n+]2c(-c3cccs3)csc21)c1ccc(Br)cc1	i	i	i	i	-5*
Cc1ccc2[nH]c3c(=O)n(CCc4cnc[nH]4)cnc3c2c1	211*	i	i	i	i
CC1(c2ccc([N+](=O)[O-])cc2)Nc2ccccc2S1 (configuration not stated)	i	i	i	i	i
O=C(c1ccc(COc2ccccc2Br)cc1)N1CCCCC1	i	i	10*	i	i
COc1ccc(NC(=O)Cn2nnc(-c3ccccc3NS(=O)(=O)c3ccccc3)n2)cc1	i	i	i	i	i
Cc1ccc(NC(=O)CN2CCc3ccccc3C2)cc1S(=O)(=O)N1CCOCC1	70*	-9*	i	i	i
COc1ccc(C(CNC(=O)c2ccc3c(c2)OCCO3)N(C)C)cc1 (configuration not stated)	164*	i	i	i	i
COC(=O)CSc1ccsc1C(=O)O	i	i	i	i	i
SMILES	TRPC4 act	TRPC4 block	TRPC4 potent	TRPC6 activator	TRPC6 inhibitor
COc1ccc(Cn2nnnc2C(c2cc3cccc(C)c3[nH]c2=O)N2CCN(C)CC2)cc1 (configuration not stated)	98*	i	i	i	i
Cc1c(Cl)cccc1NC(=O)N1CCCN(c2nc(-c3ccccc3)ns2)CC1	i	i	i	i	i
COc1ccc(CC(=O)Nc2cc(Cl)ccc2N2CCCC2)cc1	i	i	i	i	i
O=C(CN1C2=NCCN2c2ccccc21)c1ccc2c(c1)OCO2	i	i	i	i	i
CCOC(=O)C1(Cc2cccc(OC)c2)CCN(Cc2ccc(OC)c(O)c2)CC1	i	-8*	i	i	i
CC(C)(C)c1ccc(-c2nc3cc(N)ccc3o2)cc1	i	i	18*	i	i
Oc1c(Br)cc(Br)c(/C=N/n2c(-c3ccccc3)n[nH]c2=S)c1Br	i	i	28*	i	i
CN(C)CCCN(C(=O)c1ccc2ccccc2c1)c1nc2cc3c(cc2s1)OCO3	i	i	i	i	i
Cc1ccn2c(=O)c(NC(=O)c3cccs3)c(C)nc2c1	i	i	i	i	i
Clc1ccc(OCCn2ccnc2)c(Br)c1	i	i	21*	i	i
CC(C)=CCN1CCN(Cc2cccn2-c2ncccn2)CC1CCO (configuration not stated)	i	i	i	i	i
Cc1cc(NCCN2CCCCC2)n2c(nc3ccccc32)c1C#N	i	i	i	i	-8.1*
COC(=O)c1ccc(OCC(O)CN2CCc3cc(OC)c(OC)cc3C2c2ccccc2)cc1 (configuration not stated)	i	i	11*	i	i
CN(C)CCSc1nnc2sc3ccccc3n12	i	i	11*	i	i
O=C(c1cc2c(s1)CCCCC2)N1CCN(c2ncccn2)CC1	i	i	i	i	i
O=C(CCCc1ccccc1)NC12CC3CC(CC(C3)C1)C2	i	i	i	i	i
CC(C)N(CCNC(=O)c1nn(Cc2ccccc2)c(=O)c2ccccc12)C(C)C	i	i	i	i	i
COc1c(Cl)cc(Cl)cc1CNCCNCCO	i	i	11*	i	i
CC(C)N(CC#CCC(O)(c1ccccc1)c1ccccc1)C(C)C	i	i	i	i	i
CC(=O)Nc1ccc(S(=O)(=O)n2cnc(C)c2)cc1	i	i	i	i	i
COc1cc(C(=O)NC(=S)NNC(=O)[C@H]2C[C@@H]2c2ccccc2)cc(OC)c1OC	160*	i	i	i	i
CCOC(=O)c1cnc2c(OC)cccc2c1N1CCN(c2ccccc2OC)CC1	i	i	i	i	i
Cc1ccc(S(=O)(=O)N2CCC(NC(=O)c3cccnc3)CC2)cc1Cl	i	i	i	i	i
